Molecules are shown by their SMILES.

In experiment [1] the target is Adenosine kinase (Homo sapiens, UniProt P55263). The experiment can be described thus: Inhibition of adenosine kinase activity in IMR-32 human neuroblastoma cells. The format is cell-based.
For experiment [2], the target named is Adenosine kinase (Rattus norvegicus, UniProt Q64640). The experiment can be described thus: Inhibition adenosine kinase activity in rat brain in vitro. The format is tissue-based.
The next experiment concerns Mus musculus. The experiment in a line: Percent maximal protective effect for hotplate analgesia in mice after 30 umol/kg intraperitoneal administration. In kind it is functional. Summed up:
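Mice (n = 6-8 per group) tested on 55 °C hotplate 30 min after intraperitoneal dosing. %MPE = (postdrug latency − vehicle latency)/(cutoff latency − vehicle latency) × 100, cutoff 180 s; significance versus vehicle-treated mice at p < 0.05.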

The subject of another experiment is Rattus norvegicus. The experiment can be described thus: Reduction in formalin induced nociception after 10 umol/kg intraperitoneal administration.

Sequence of Adenosine kinase (Rattus norvegicus, UniProt Q64640) (Q64640 whole entry): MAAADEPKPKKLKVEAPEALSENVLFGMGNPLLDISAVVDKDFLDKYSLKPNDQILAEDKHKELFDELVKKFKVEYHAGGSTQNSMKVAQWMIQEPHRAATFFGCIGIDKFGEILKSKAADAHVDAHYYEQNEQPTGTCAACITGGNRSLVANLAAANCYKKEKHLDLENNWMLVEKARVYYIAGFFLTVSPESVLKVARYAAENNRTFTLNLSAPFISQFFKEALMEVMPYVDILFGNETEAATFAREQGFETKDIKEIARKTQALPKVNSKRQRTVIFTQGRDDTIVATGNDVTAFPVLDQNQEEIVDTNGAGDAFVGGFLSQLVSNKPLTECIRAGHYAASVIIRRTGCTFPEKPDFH
Sequence of Adenosine kinase (Homo sapiens, UniProt P55263) (P55263 whole entry): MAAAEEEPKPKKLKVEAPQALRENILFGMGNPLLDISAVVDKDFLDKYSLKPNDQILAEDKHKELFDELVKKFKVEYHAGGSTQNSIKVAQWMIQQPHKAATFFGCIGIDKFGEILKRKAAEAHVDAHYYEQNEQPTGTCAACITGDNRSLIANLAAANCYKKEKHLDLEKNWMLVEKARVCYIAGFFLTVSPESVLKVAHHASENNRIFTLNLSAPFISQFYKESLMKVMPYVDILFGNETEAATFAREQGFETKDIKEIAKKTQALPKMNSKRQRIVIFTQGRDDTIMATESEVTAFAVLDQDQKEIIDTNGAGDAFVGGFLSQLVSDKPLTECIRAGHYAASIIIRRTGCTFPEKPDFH

For the molecule `COc1ccc(-c2c(-c3cccs3)nc3ncnc(N)c3c2-c2cc(Br)cs2)cc1OC`, the IC50 (commonly the midpoint of a concentration-inhibition curve) at Adenosine kinase [1] worked out at 25 nM; at Adenosine kinase [2], 0.43 nM.
In the case of `CN(C)c1ccc(-c2nc3ncnc(N)c3c(-c3cccc(Br)c3)c2C2CCCCC2)cn1`, the IC50 against Adenosine kinase [1] was > 1000 nM; on Adenosine kinase [2], 300 nM.
For `Nc1ncnc2nc(-c3ccc(N4CCOCC4)nc3)c(Cc3ccccc3)c(-c3cccc(Br)c3)c12` the same measures were 450 nM and 63 nM.
For `Cc1ccc(-c2c(-c3cccs3)nc3ncnc(N)c3c2-c2ccc(C)c(F)c2)cc1F` the same measures were 288 nM and 0.25 nM.
Regarding `CN(C)c1ccc(-c2nc3ncnc(N)c3c(-c3cccc(Cl)c3)c2-c2ccccc2)cn1`, the IC50 against Adenosine kinase [1] was found to be 130 nM; at Adenosine kinase [2], 5 nM. Moreover, the figures for the Max protective effect with Mus musculus and with Rattus norvegicus were 56% and 39%, respectively.
With `CN(C)c1ccc(-c2c(-c3ccc(N4CCOCC4)nc3)nc3ncnc(N)c3c2-c2cccc(Cl)c2)cc1`, the IC50 on Adenosine kinase [1] came out at 130 nM; at Adenosine kinase [2] it was 37 nM.
For `COc1ccc(-c2c(-c3ccc(N(C)C)cc3)nc3ncnc(N)c3c2-c2cccc(Br)c2)cc1OC` the same measures were 350 nM and 3.1 nM.
Consider `Clc1ccc(-c2cnc3c(N4CCOCC4)ncnc3n2)cc1`, for which the IC50 against Adenosine kinase [1] was found to be 22000 nM; at Adenosine kinase [2], 410 nM.
For the molecule `CN(C)c1ccc(-c2nc3ncnc(N)c3c(-c3cc(Br)cs3)c2C2CC2)cn1`, the IC50 against Adenosine kinase [1] worked out at 625 nM; against Adenosine kinase [2], 60 nM.
Consider `CN(C)c1ccc(-c2nc3ncnc(N)c3cc2-c2ccccc2)cc1`, for which the IC50 against Adenosine kinase [1] is 1500 nM; on Adenosine kinase [2], 350 nM.
For `Nc1ncnc2nc(-c3ccc(N4CCOCC4)nc3)c(-c3ccccc3)c(-c3cccc(Br)c3)c12` the same measures were 155 nM and 4 nM.
For `COC(=O)Cc1c(-c2cccs2)nc2ncnc(N)c2c1-c1cccc(Br)c1` the same measures were 163 nM and 3 nM.
The corresponding values for `Nc1ncnc2nc(-c3cccs3)c(-c3ccccc3)c(-c3ccccc3)c12` are 49 nM and 0.55 nM.
`CCCCCc1c(-c2ccc(N(C)C)nc2)nc2ncnc(N)c2c1-c1cccc(Br)c1`: the IC50 was determined as 625 nM at Adenosine kinase [1] and 55 nM against Adenosine kinase [2].
`CN(C)c1ccc(-c2nc3ncnc(N)c3c(-c3ccccc3)c2-c2ccccc2)cc1`: the IC50 at Adenosine kinase [1] worked out at 250 nM; at Adenosine kinase [2], 16 nM. This molecule also displayed a Max protective effect with Mus musculus of 77%.
As for `CC(C)c1ccc(-c2c(-c3ccc(N(C)C)cc3)nc3ncnc(N)c3c2-c2ccc(C(C)C)cc2)cc1`, the IC50 against Adenosine kinase [1] was > 1000 nM; at Adenosine kinase [2], 6.7 nM.
For the molecule `CN(C)c1ccc(-c2nc3ncnc(N)c3c(-c3ccccc3)c2-c2ccccc2)cn1`, the IC50 against Adenosine kinase [1] amounted to 53 nM; on Adenosine kinase [2] it was 3.2 nM. Further, the Max protective effect came to 50% with Mus musculus and 38% in the experiment on Rattus norvegicus.
For `CC(C)c1c(-c2ccc(N3CCOCC3)nc2)nc2ncnc(N)c2c1-c1cccc(Br)c1`, the results for the IC50 at Adenosine kinase [1] and on Adenosine kinase [2] were > 1000 nM and 400 nM, respectively.
As to `COCCN(C)c1ccc(-c2nc3ncnc(N)c3c(-c3cc(Br)cs3)c2-c2ccc(OC)c(OC)c2)cc1`, the IC50 is 367 nM against Adenosine kinase [1] and 0.98 nM against Adenosine kinase [2].
`Nc1ncnc2nc(-c3ccc(N4CCOCC4)nc3)c(-c3ccc(F)cc3)c(-c3cccc(Br)c3)c12`: the IC50 against Adenosine kinase [1] came to 197 nM; against Adenosine kinase [2] it was 5 nM.
